HKDC1 inhibitor = inhibitors of human hexokinase HKDC1; AID 493160; inhibition, % at 20 µM; recombinant HKDC1, G6PDH/diaphorase resazurin coupled fluorescence; hit rate 0.16% among 340,000;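 active = inhibition above about 35% when tested at 20 µM, limit read from the data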
Target sequence (Q2TB90 whole entry, looked up): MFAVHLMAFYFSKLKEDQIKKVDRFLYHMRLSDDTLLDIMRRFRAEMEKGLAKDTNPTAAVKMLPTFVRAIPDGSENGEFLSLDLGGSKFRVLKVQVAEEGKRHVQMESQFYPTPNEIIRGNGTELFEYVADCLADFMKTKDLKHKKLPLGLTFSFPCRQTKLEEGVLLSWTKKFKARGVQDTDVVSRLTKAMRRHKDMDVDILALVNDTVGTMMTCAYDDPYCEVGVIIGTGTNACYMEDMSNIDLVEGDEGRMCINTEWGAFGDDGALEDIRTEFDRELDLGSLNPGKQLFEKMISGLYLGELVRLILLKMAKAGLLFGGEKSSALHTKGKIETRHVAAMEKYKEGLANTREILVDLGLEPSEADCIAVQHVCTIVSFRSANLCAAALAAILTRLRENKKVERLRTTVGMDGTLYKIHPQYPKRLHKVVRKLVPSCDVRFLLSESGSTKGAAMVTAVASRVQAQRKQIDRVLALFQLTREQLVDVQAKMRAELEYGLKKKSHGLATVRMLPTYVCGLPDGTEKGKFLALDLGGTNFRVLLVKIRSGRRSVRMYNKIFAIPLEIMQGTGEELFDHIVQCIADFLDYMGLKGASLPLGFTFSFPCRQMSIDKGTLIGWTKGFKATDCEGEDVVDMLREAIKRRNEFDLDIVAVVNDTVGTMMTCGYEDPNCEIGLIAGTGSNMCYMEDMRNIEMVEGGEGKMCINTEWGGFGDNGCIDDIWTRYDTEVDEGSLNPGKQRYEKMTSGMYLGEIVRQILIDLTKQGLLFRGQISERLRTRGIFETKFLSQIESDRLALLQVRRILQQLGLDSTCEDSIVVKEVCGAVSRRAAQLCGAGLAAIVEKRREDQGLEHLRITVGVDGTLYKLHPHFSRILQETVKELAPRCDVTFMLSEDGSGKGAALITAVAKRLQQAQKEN
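Assay system: in-house recombinant HK5 (HKDC1) enzyme. Input: HKDC1 at 5 µg/mL. Medium: Tris pH 8.0 buffer with MgCl2, Tween-20, BSA, BME. Dosing: single 20 µM dose. Schedule: 90 min reaction incubation at room temperature, dark. Signal: resazurin-to-resorufin fluorescence via G6PDH and diaphorase coupling, 525/613 nm. Controls: DMSO-enzyme wells negative, buffer-substituted wells positive.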
PfGluPho inh = PfG6PD (Plasmodium falciparum) enzyme inhibition; inhibition, % at 20 µM; PfGluPho enzyme, NADPH resazurin-diaphorase fluorescence; hit rate 0.78% among 350,000; AID 504690;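 active = inhibition reaching at least a set limit at 20 µM in the primary screen, cut at about 59% in these data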
G6PDH counter = counter-screen for G6PDH assay hits: L. mesenteroides G6PDH inhibition | AID 1020 | inhibition, % at 5 µM | Purified L. mesenteroides G6PDH, diaphorase/resazurin coupled fluorescence, 45 min | hit rate 0.12% among 200,000; in the data active = inhibition above about 50%
Diaph inh CS = counter-screen for diaphorase-based assays: diaphorase inhibitors and chemical oxidizers; diaphorase resazurin-to-resorufin fluorescence, NADH, 16 min; bacterial (C. kluyveri) enzyme, not human; inhibition, % at 20 µM; hit rate 0.69% among 190,000; AID 1217;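 active = primary screen inhibition at 20 µM above a set limit, cut at about 50% in these data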
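Detection: fluorescence of resorufin formed from resazurin, Ex 544/Em 590 nm; test system: Clostridium kluyveri diaphorase enzyme; amount: 0.14 U/mL diaphorase, enzyme working solution; times: 16-min room-temperature incubation before reading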
HKDC1 act conf = confirmation of human HKDC1 activators; shares compounds with HKDC1 inhibitor; recombinant HKDC1, G6PDH/diaphorase resazurin fluorescence; active compounds read low; inhibition, % at 20 µM; hit rate 14% among 740;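 active = inhibition at or below a set negative limit, negative inhibition meaning the enzyme was activated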
Large screens that a line does not name were inactive (follow-up assays come after a bar, where shown). Rows were chosen to be rich in hits. Some 1.2% of all compounds tested hit in one or more screens of this group.

CCC(c1ccccc1)C(CC)c1cc(O)c(O)c(O)c1 (centres undefined)	HKDC1 inhibitor 42.4 (no result: G6PDH counter, Diaph inh CS) | HKDC1 act conf inactive
CCOC(=O)C1=CN(Cc2cccc(F)c2)S(=O)(=O)N(CC)C1c1ccccc1 (centres undefined)	none (no result: G6PDH counter, Diaph inh CS)
COCc1cc(C)nc(NC2CCCCC2)c1C#N	none
CCn1c(=O)c(C(=O)NNC(=O)c2ccccc2)c(O)c2ccccc21	none (no result: G6PDH counter, Diaph inh CS)
O=C(CSc1nnc(CCCN2C(=O)c3cccc4cccc(c34)C2=O)n1-c1ccccc1)N1CCN(CCO)CC1	HKDC1 inhibitor 42.4, Diaph inh CS 58.8 | HKDC1 act conf inactive
Cc1ccc2cc(C=C(C#N)C#N)c(N3CCCCC3)nc2c1	HKDC1 inhibitor 40.9 | HKDC1 act conf inactive
O=c1[nH]c(CN2CCN(c3ccccc3O)CC2)nc2scc(-c3ccccc3Cl)c12	none (no result: G6PDH counter, Diaph inh CS)
CCc1c(C)sc(NC(=O)OC)c1C(N)=O	none
CCc1ccccc1OCC(=O)NNCC(=O)Nc1cccc(C#N)c1	none (no result: G6PDH counter, Diaph inh CS)
CCN(CC)C(=O)c1ccc(C(=O)c2c(C)cc(C)cc2C)cc1	HKDC1 inhibitor 39 | HKDC1 act conf -40
O=C(/C=C/c1ccc(Br)cc1)NC(=S)Nc1ccc(S(=O)(=O)Nc2nccs2)cc1	none | HKDC1 act conf inactive
CCCn1c(N)c(C(=O)CSc2nnc(C3CC3)n2Cc2ccccc2)c(=O)n(C)c1=O	none (no result: G6PDH counter, Diaph inh CS)
Oc1ccc(/C=N/Nc2ccnc3cc(Cl)ccc23)c(O)c1O	HKDC1 inhibitor 37 (no result: G6PDH counter, Diaph inh CS) | HKDC1 act conf inactive
COc1ccc(OC)c2[nH]c(=O)c(CCNC(=O)c3cc4ccccc4o3)cc12	HKDC1 inhibitor 38.5, Diaph inh CS 58.5 | HKDC1 act conf inactive
COc1ccc(-c2nc3c(c(=O)n(C)c(=O)n3C)n2CC2CC(c3ccccc3)=NO2)cc1OC (centres undefined)	none (no result: G6PDH counter, Diaph inh CS) | HKDC1 act conf -32.8
COc1cc(C2c3[nH]c4ccccc4c3CC3COC(=O)N32)cc(OC)c1O (centres undefined)	none (no result: G6PDH counter, Diaph inh CS)
Cc1nc2c3cc(F)ccc3n(Cc3ccccc3)c2s1	none | HKDC1 act conf -61
C=CCn1c(N)c(C(=O)NCc2ccco2)sc1=S	none
CCN(CC)CCCNc1nc2ccccc2c2[nH]c3ccc(OC)cc3c12	none (no result: G6PDH counter, Diaph inh CS)
COc1ccccc1C(=O)N/N=C(\C)c1cccnc1	none (no result: G6PDH counter, Diaph inh CS)
CN(C)/C=C1/Oc2c(ccc3ccccc23)C1=O	none
Cc1ccc(C)c(S(=O)(=O)Nc2ccc(O)c3ccccc23)c1	HKDC1 inhibitor 47.8 (no result: G6PDH counter, Diaph inh CS) | HKDC1 act conf inactive
COc1ccc(NC(=O)Cc2c[nH]c3ccccc23)cc1S(=O)(=O)N1CCCCC1	HKDC1 inhibitor 49 | HKDC1 act conf -35
CCN1/C(=C/c2ccc3cc(C)ccc3[n+]2CC)Sc2ccccc21	none
CCCC[n+]1c2ccccc2cc2ccccc21	HKDC1 inhibitor 41.9 (no result: G6PDH counter, Diaph inh CS) | HKDC1 act conf inactive
CN1C(=O)CC(NNC(=O)c2ccccc2)C1=O (centres undefined)	none
CC[n+]1c(/C=C2\Sc3ccccc3N2C)ccc2cccc(C)c21	none | HKDC1 act conf -37.8
Cc1nc2sc3c(NCc4ccco4)ncnc3c2c2c1COC(C)(C)C2	HKDC1 inhibitor 35.2, PfGluPho inh 62.3, Diaph inh CS 66.2 | HKDC1 act conf inactive
COC1(NS(=O)(=O)c2ccc(Br)cc2)C(C)=CC(=O)C=C1C	HKDC1 inhibitor 50, Diaph inh CS 52 | HKDC1 act conf inactive
COc1ccccc1NC(=O)Cc1nnc(SCC(=O)c2ccc(F)cc2)n1C	none (no result: G6PDH counter, Diaph inh CS)
CCC1(CC)C(=O)N(c2ccccc2)C(=N)N(c2ccccc2)C1=O	none (no result: G6PDH counter, Diaph inh CS)
CCC[n+]1c2ccccc2cc2ccccc21	HKDC1 inhibitor 36.5 (no result: G6PDH counter, Diaph inh CS) | HKDC1 act conf inactive
COc1ccc2occ(C(=O)c3ccccc3)c2c1	none
O=C(Sc1nnc(-c2ccccc2)o1)N1c2ccccc2Sc2ccccc21	HKDC1 inhibitor 37.2 | HKDC1 act conf inactive
COc1ccc(CN2CC[C@H]3C=CC[C@@H](C(=O)NCCc4ccccc4)[C@H]3C2=O)cc1OC	none (no result: G6PDH counter, Diaph inh CS)
COc1cccc(-c2nnc3sc(-c4ccccc4)nn23)c1	none
COc1ccccc1/C=C/C=N/n1c(-c2ccc(C)cc2)n[nH]c1=S	none
Brc1ccc(-c2csc(NNC3=NCCCCC3)n2)cc1	none
COc1ccc(CNC(=O)c2cccc(NC(=O)CC3SC(N4CCCCC4)=NC3=O)c2)cc1 (centres undefined)	none (no result: G6PDH counter, Diaph inh CS)
COC(=O)c1c(C)nc2ccccc2c1C(=O)O	none
